Consider one compound from PubChem BioAssay AID602403 (The Scripps Research Institute Molecular Screening Center, 2012).

A number with no mark means an inactive call.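 Rule for the calls: active = inhibition of the enzyme-probe labelling of at least 50% at one fixed dose; inactive = inhibition below 50%.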

The test concerns the target Diacylglycerol lipase-alpha (Mus musculus) (UniProt Q6WQJ1). The experiment in a line: mouse DAGLa inhibition, late-stage follow-up, selectivity assay for DAGLb inhibitor project, biochemical, gel-based competitive ABPP, recombinant, fluorescence (AID 602403). The settings on record: HEK293T membrane mouse DAGLa, at 0.4 µM, active compounds read high. In outline:
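Test system: Membrane proteome of 293T HEK cells transiently overexpressing mouse DAGLa | Buffer or medium: DPBS | Also added: HT-01 probe, 1 µM | Schedule: Compound pre-incubation 30 min, probe labeling 30 min, both 37 °C | Detection: SDS-PAGE separation with in-gel fluorescence imaging of bands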

As a reminder, the inhibition is the drop in the measured response relative to a control, in per cent.

Chain of Diacylglycerol lipase-alpha (Mus musculus) (Q6WQJ1 whole entry, looked up): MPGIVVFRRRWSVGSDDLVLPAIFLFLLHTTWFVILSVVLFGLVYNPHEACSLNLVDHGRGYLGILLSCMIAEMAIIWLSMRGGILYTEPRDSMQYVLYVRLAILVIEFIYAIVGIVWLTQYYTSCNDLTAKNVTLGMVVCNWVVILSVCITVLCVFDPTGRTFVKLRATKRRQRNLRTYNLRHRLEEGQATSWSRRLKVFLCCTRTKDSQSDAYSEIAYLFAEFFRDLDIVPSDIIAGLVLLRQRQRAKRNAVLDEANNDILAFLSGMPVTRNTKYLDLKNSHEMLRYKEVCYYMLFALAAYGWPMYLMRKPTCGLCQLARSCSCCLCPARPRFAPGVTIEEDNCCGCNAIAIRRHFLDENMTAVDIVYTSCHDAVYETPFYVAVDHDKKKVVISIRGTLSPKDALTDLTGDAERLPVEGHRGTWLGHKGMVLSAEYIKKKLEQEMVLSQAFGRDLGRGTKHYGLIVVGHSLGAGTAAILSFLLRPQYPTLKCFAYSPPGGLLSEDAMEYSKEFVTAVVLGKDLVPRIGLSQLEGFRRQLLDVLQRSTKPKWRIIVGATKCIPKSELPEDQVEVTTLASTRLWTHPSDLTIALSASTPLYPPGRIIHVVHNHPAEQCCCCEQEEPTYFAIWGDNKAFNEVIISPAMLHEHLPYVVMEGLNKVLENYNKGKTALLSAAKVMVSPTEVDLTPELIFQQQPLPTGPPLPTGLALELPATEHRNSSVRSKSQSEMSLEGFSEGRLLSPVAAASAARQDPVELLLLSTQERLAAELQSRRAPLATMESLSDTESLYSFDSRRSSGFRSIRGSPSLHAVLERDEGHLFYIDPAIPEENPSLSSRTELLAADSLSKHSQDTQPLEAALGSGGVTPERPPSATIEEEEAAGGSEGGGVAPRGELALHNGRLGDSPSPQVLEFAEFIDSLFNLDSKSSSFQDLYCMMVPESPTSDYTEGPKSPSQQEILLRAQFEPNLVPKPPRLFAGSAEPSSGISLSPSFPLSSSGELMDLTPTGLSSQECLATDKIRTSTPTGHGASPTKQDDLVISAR

Take `O=C(N1CCCCC1Cc1ccccc1)n1cc(-c2ccc(-c3ccccc3)cc2)nn1` (stereo unspecified): the inhibition is 40%.
